Measurements as given in PubChem BioAssay AID651877 (Broad Institute, 2012).

Test system: T. cruzi CAI/72 in BESM cells, trypomastigote emergence microscopy
Assay: cidal versus static activity on T. cruzi, late-stage follow-up, mechanism study for T. cruzi inhibitor project, imaging, CAI/72 strain, BESM host cells, 20-day treatment (AID 651877)
Conditions: stronger effect = higher value
Procedure, shortened: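 system = BESM cells infected with T. cruzi CAI/72 | schedule = 20-day dosing every other day, then 38-day withdrawal | signal = daily light-microscopy check for emerging trypomastigotes | measure = trypomastigote emergence timing, absence indicating cure, delay indicating static effect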

For C[C@@H]1CN([C@@H](C)CO)C(=O)c2cccc(NC(=O)c3ccncc3)c2O[C@H]1CN(C)Cc1ccc(Cl)cc1, the day of emergence (at 0.25 µM) was 4 days, the day of emergence (at 0.74 µM) was 15 days and the day of emergence (at 2.2 µM) was 17 days. It also gave a normalised slope vs benznidazole of 6.

With C[C@@H]1CN([C@H](C)CO)C(=O)c2cccc(NC(=O)c3ccncc3)c2O[C@H]1CN(C)Cc1ccc(Oc2ccccc2)cc1 the day of emergence (at 0.25 µM) was 4 days, the day of emergence (at 0.74 µM) was 30 days and the day of emergence (at 2.2 µM) was over 37 days. For the same compound, the normalised slope vs benznidazole was 5.6.

With C[C@H]1CN([C@@H](C)CO)C(=O)c2cccc(NC(=O)c3ccncc3)c2O[C@@H]1CN(C)Cc1ccc(Oc2ccccc2)cc1 the day of emergence (at 0.25 µM) was 4 days and the normalised slope vs benznidazole was 70.

C[C@@H]1CN([C@@H](C)CO)C(=O)c2cccc(NC(=O)c3ccncc3)c2O[C@H]1CN(C)Cc1ccc(Oc2ccccc2)cc1 showed a day of emergence (at 0.25 µM) of 4 days, a day of emergence (at 0.74 µM) of over 37 days and a normalised slope vs benznidazole of 20.

Compound O=C(Cn1ccnc1[N+](=O)[O-])NCc1ccccc1 has a day of emergence (at 0.25 µM) of -14 days, a day of emergence (at 0.74 µM) of 1 days and a day of emergence (at 2.2 µM) of 6 days. It also gave a normalised slope vs benznidazole of 8.

With C[C@@H]1CN([C@H](C)CO)C(=O)c2cccc(NC(=O)c3ccncc3)c2O[C@H]1CN(C)Cc1ccccc1 the day of emergence (at 0.25 µM) was 4 days and the normalised slope vs benznidazole was 70.

C[C@H](CO)N1C[C@H](C)[C@H](CN(C)Cc2ccc(Oc3ccccc3)cc2)Oc2c(NC(=O)c3ccncc3)cccc2C1=O was tested, and the day of emergence (at 0.25 µM) was 4 days and the normalised slope vs benznidazole was 70.

Work on CC(C)N1C[C@@H](C)[C@H](CN(C)Cc2cccc(Oc3ccccc3)c2)Oc2c(NC(=O)c3ccncc3)cccc2C1=O yielded a day of emergence (at 0.25 µM) of 18 days and a normalised slope vs benznidazole of 66.

C[C@@H]1CN([C@@H](C)CO)C(=O)c2cccc(NC(=O)c3ccncc3)c2O[C@H]1CN(C)Cc1cccc(Cl)c1 showed a day of emergence (at 0.25 µM) of 4 days, a day of emergence (at 0.74 µM) of 17 days and a day of emergence (at 2.2 µM) of 18 days. For the same compound, the normalised slope vs benznidazole was 6.

In the case of C[C@H]1CN([C@@H](C)CO)C(=O)c2cccc(NC(=O)c3ccncc3)c2O[C@H]1CN(C)Cc1ccc(Oc2ccccc2)cc1, the day of emergence (at 0.25 µM) is reported as 4 days and the normalised slope vs benznidazole is reported as 70.
